Results reported in ChEMBL document CHEMBL1800065, “Enhanced stability and intracellular accumulation of quercetin by protection of the chemically or metabolically susceptible hydroxyl groups with a pivaloxymethyl (POM) promoiety” (J Med Chem, 2010).
Values after ≈ are worked out from the molar mass of the structure shown. Active and inactive are the calls of the source. The calls are words filed in the database; no cut-off is given here.

What was measured:
[1] = test system: HCT-116; assay: Antiproliferative activity against human HCT116 cells after 24 hrs by MTT assay in presence of antioxidative stabilizer ascorbic acid; type: functional, cell-based
Method in brief: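 HCT116 cells seeded at 5 × 10³ cells/well in complete DMEM and grown 1 day (37 °C, 5% CO₂). Compounds were dissolved in DMSO and diluted to 0.1–50 μM in medium containing ascorbic acid. Viability read by MTT after 24 h; triplicate wells, three independent repeats.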

[2] = Chemical stability of the compound in PBS buffer at pH 7.4 assessed as half life by HPLC analysis; type: physicochemical
Method in brief: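 Compound at 50 μM in PBS pH 7.4 at 37 °C, no stabilizer. Aliquots taken at 0–360 min and analysed by C-18 reverse-phase HPLC with UV detection at 340 nm and an acetonitrile/0.1% formic acid gradient. Half-life derived from the time course.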

[3] = test system: Huh-7; assay: Cellular uptake in human HuH7 cells assessed as compound remaining in cell lysate at 10 uM after 1 hr by HPLC-mass spectrophotometric analysis; type: ADME, cell-based; conditions: huh-7, 1 h
[4] = test system: MCF7; assay: Cell cycle arrest in human MCF7 cells assessed as increase in apoptotic cells in sub-G1 phase at 30 uM after 14 hrs by propidium iodide staining based flow cytometric analysis relative to quercetin; type: functional
[5] = test system: Huh-7; assay: Cellular uptake in human HuH7 cells assessed as compound remaining in culture media at 10 uM after 1 hrs by HPLC-mass spectrophotometric analysis; type: ADME, cell-based; conditions: huh-7, 1 h
[6] = test system: HCT-116; assay: Antiproliferative activity against human HCT116 cells after 24 hrs by MTT assay; type: functional, cell-based; conditions: HCT-116, 24 h
Method in brief: (§1)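 Cells seeded at 5 × 10³ per well in complete DMEM and grown 1 day at 37 °C, 5% CO₂. Compounds in DMSO diluted to 0.1–50 μM in medium, no ascorbic acid added. […] Each experiment run in triplicate and repeated three times.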

[7] = test system: MCF7; assay: Cellular uptake in human MCF7 cells assessed as compound remaining in cell lysates at 10 uM after 12 hr by HPLC-mass spectrophotometric analysis; type: ADME, cell-based, Lysate; conditions: mcf7, 12 h
Method in brief: (§2)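 Cells (MCF-7 or Huh-7) seeded at 10⁵ cells/well and grown 24 h (37 °C, 5% CO₂), then exposed to 10 μM compound. Media and washed, trypsinised, sonicated and filtered lysates analysed by HPLC at 1 and 12 h. Peaks collected and identified by MALDI-TOF MS; content given as percentage of integrated HPLC peak area.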

[8] = test system: MCF7; assay: Cell cycle arrest in human MCF7 cells assessed as decrease in accumulation at G0/G1 phase at 30 uM after 12 hrs by propidium iodide staining based flow cytometric analysis relative to quercetin; type: functional; parameters: scale not given: the % may be the effect or the level left
Method in brief: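 MCF-7 cells seeded in 35 mm dishes at 10⁵ cells and grown 12 h at 37 °C, 5% CO₂. Treated 12 h with conjugate at 30 μM, quercetin or 1% DMSO control. Propidium iodide staining, flow cytometry, percentage of cells in each phase.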

[9] = test system: HS27; assay: Antiproliferative activity against human HS27 cells after 24 hrs by MTT assay; type: cell-based; conditions: HS27, 24 h; method in brief: as §1
[10] = test system: HCT-116; assay: Cellular uptake in human HCT116 cells assessed a bright fluorescence light at 5 uM after 1 hr by fluorescence microscopic analysis; type: ADME, cell-based; conditions: hct-116, 1 h
[11] = test system: MCF7; assay: Antiproliferative activity against human MCF7 cells after 24 hrs by MTT assay; type: functional, cell-based; conditions: MCF7, 24 h; method in brief: as §1
[12] = test system: MCF7; assay: Cellular uptake in human MCF7 cells assessed as compound remaining in culture media at 10 uM after 12 hrs by HPLC-mass spectrophotometric analysis; type: ADME, cell-based; conditions: mcf7, 12 h; method in brief: as §2
[13] = test system: MCF7; assay: Cellular uptake in human MCF7 cells assessed as compound remaining in culture media at 10 uM after 1 hr by HPLC-mass spectrophotometric analysis; type: ADME, cell-based; conditions: mcf7, 1 h; method in brief: as §2
[14] = test system: MCF7; assay: Cell cycle arrest in human MCF7 cells assessed as increase in accumulation at S phase at 30 uM after 14 hrs by propidium iodide staining based flow cytometric analysis relative to quercetin; type: functional
[15] = Solubility of the compound in DMEM media assessed as forward light scattering by compound by microplate neplhelometric analysis; type: physicochemical; conditions: DMEM medium
Method in brief: (§3)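 Stocks in DMSO diluted to final 5–500 μM in DMEM, with or without FBS, at 1% DMSO. Forward light scattering measured by laser microplate nephelometry; solubility limit taken from the onset of scattering.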

[16] = Chemical stability of the compound in buffer at pH 2 assessed as half life by HPLC analysis; type: physicochemical
Method in brief: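 Compound incubated in pH 2.0 buffer without antioxidant stabiliser. Remaining parent followed by HPLC to derive the half-life.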

[17] = Chemical stability of the compound in cell-free DMEM culture media assessed as half life by HPLC analysis in presence of FBS; type: physicochemical; conditions: cell-free DMEM culture medium with FBS
Method in brief: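 50 μM in FBS-supplemented DMEM, diluted from 10 mM DMSO stock, no ascorbic acid, cell-free, 37 °C and 5% CO₂. Media sampled at time points up to 24 h and stored at −80 °C. Half-life determined by HPLC.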

[18] = test system: DU-145; assay: Antiproliferative activity against human DU145 cells after 24 hrs by MTT assay; type: functional, cell-based; conditions: DU-145, 24 h; method in brief: as §1
[19] = test system: MCF7; assay: Cellular uptake in human MCF7 cells assessed as compound remaining in cell lysates at 10 uM after 1 hr by HPLC-mass spectrophotometric analysis; type: ADME, cell-based, Lysate; conditions: mcf7, 1 h; method in brief: as §2
[20] = Aqueous solubility of the compound in PBS assessed as forward light scattering by compound by microplate neplhelometric analysis; type: physicochemical
Method in brief: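 Nephelometric solubility. DMSO stocks diluted in PBS (pH 7.4), 1% DMSO final, to 5–500 μM. Forward light scattering read in microplates to find the highest concentration free of scatter.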

[21] = Solubility of the compound in cell-free DMEM media assessed as forward light scattering by compound by microplate neplhelometric analysis in presence of FBS; type: physicochemical; conditions: cell-free DMEM medium with FBS; method in brief: as §3
[22] = test system: HCT-116; assay: Cellular uptake in human HCT116 cells assessed a bright fluorescence light at 5 uM after 12 hrs by fluorescence microscopic analysis; type: ADME, cell-based; conditions: hct-116, 12 h
[23] = test system: HCT-116; assay: Cellular uptake in human HCT116 cells assessed a bright fluorescence light at 5 uM after 12 hr by fluorescence microscopic analysis in presence of P-glycoprotein inhibitor verapamil; type: ADME, cell-based; conditions: hct-116, 12 h
[24] = Permeability of the compound measured on donor plate of PAMPA membrane at 50 uM after 5 hrs by HPLC analysis; type: ADME
Method in brief: (§4)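 Precoated PVDF PAMPA plate warmed to room temperature for 30 min. Donor held 50 μM compound in PBS with 5% DMSO; acceptor held PBS. Assembly incubated at room temperature for 1 and 5 h. Donor and acceptor aliquots analysed by HPLC; distribution given as percentage of integrated peak area.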

[25] = Permeability of the compound measured on acceptor plate of PAMPA membrane at 50 uM after 1 hr by HPLC analysis; type: ADME; method in brief: as §4
[26] = Permeability of the compound measured on donor plate of PAMPA membrane at 50 uM after 1 hr by HPLC analysis; type: ADME; method in brief: as §4
[27] = Permeability of the compound measured on acceptor plate of PAMPA membrane at 50 uM after 5 hrs by HPLC analysis; type: ADME; method in brief: as §4
[28] = test system: HCT-116; assay: Cellular uptake in human HCT116 cells assessed a bright fluorescence light at 5 uM after 12 hr by fluorescence microscopic analysis in presence of […]; type: ADME, cell-based; conditions: hct-116, 12 h
[29] = Half life in blood of cancer patient at 400 mg/kg, iv by HPLC analysis; type: ADME, organism-based; parameters: dose 400 mg/kg, route intravenous; conditions: human
[30] = Chemical stability of the compound in water assessed as half life by HPLC analysis; type: physicochemical
[31] = test system: Huh-7; assay: Cellular uptake in human HuH7 cells assessed as intracellular accumulation at 10 uM after 12 hrs by HPLC-mass spectrophotometric analysis; type: ADME, cell-based; conditions: huh-7, 12 h; method in brief: as §2
[32] = test system: MCF7; assay: Cellular uptake in human MCF7 cells assessed as formation of quercetin sulphate in cell lysates at 10 uM after 12 hrs by HPLC-mass spectrophotometric analysis; conditions: mcf7, 12 h
[33] = test system: Huh-7; assay: Cellular uptake in human HuH7 cells assessed as quercetin-sulphate accumulation at 10 uM after 12 hrs by HPLC-mass spectrophotometric analysis; type: ADME, cell-based; conditions: huh-7, 12 h; method in brief: as §2
[34] = test system: MCF7; assay: Cellular uptake in human MCF7 cells assessed as formation of methylated quercetin in cell lysates at 10 uM after 12 hrs by HPLC-mass spectrophotometric analysis; conditions: mcf7, 12 h
[35] = test system: MCF7; assay: Cell cycle arrest in human MCF7 cells assessed as decrease in accumulation at G0/G1 phase at 50 uM after 12 hrs by propidium iodide staining based flow cytometric analysis relative to untreated control; type: functional; parameters: scale not given: the % may be the effect or the level left
[36] = test system: MCF7; assay: Cellular uptake in human MCF7 cells assessed as formation of oxidised quercetin in cell lysates at 10 uM after 12 hrs by HPLC-mass spectrophotometric analysis; conditions: mcf7, 12 h
[37] = test system: Huh-7; assay: Cellular uptake in human HuH7 cells assessed as methyl-quercetin accumulation at 10 uM after 12 hrs by HPLC-mass spectrophotometric analysis; type: ADME, cell-based; conditions: huh-7, 12 h; method in brief: as §2
[38] = test system: MCF7; assay: Cellular uptake in human MCF7 cells assessed as formation of quercetin glucuronide in cell lysates at 10 uM after 12 hrs by HPLC-mass spectrophotometric analysis; conditions: mcf7, 12 h
[39] = test system: MCF7; assay: Cell cycle arrest in human MCF7 cells assessed as increase in accumulation at S phase at 50 uM after 14 hrs by propidium iodide staining based flow cytometric analysis relative to untreated control; type: functional

SMILES | Activity [1] | half-life [2] | EC50 [6] | Drug uptake [7] | EC50 [9] | Drug uptake [10] | EC50 [11] | Drug uptake [12] | Drug uptake [13] | solubility kinetic [15] | half-life [16] | half-life [17] | EC50 [18] | solubility kinetic [20] | solubility kinetic [21] | Drug uptake [22] | permeability [24] | permeability [25] | permeability [26] | permeability [27] | also measured
CC(C)(C)C(=O)OCOc1cc(O)c2c(=O)c(O)c(-c3ccc(O)c(O)c3)oc2c1 | Active | > 72 h | 36 µM | 4% | > 100 µM | Active | 20 µM | 12% | 62% | 50 µM (≈ 20.8 µg/mL) | 7 h | 4 h | 10 µM | 5 µM (≈ 2.08 µg/mL) | 200 µM | Active | – | – | – | – | Drug uptake [3]: Active; Activity [4]: Active; Drug uptake [5]: Active; Activity [8]: 10%; Activity [14]: 120%; Drug uptake [19]: 21%
CC(C)(C)C(=O)OCOc1c(-c2ccc(O)c(O)c2)oc2cc(O)cc(O)c2c1=O | – | > 72 h | > 100 µM | – | > 100 µM | Not Active | > 100 µM | – | – | 100 µM (≈ 41.6 µg/mL) | 20 h | 52 h | > 100 µM | 100 µM (≈ 41.6 µg/mL) | > 400 µM | Not Active | 74% | 0% | 87% | 0% | Drug uptake [23]: Not Active; Drug uptake [28]: Not Active
O=C(O)CNC(=O)Oc1cc(-c2oc3cc(O)cc(O)c3c(=O)c2O)ccc1O [QC-12] | – | 10 h | – | – | – | – | – | – | – | > 400 µM | 3 h | 0.8 h | – | > 400 µM | > 400 µM | – | 18% | 55% | 6% | 40% | half-life [29]: 0.39 h; half-life [30]: 16.9 h
O=c1c(O)c(-c2ccc(O)c(O)c2)oc2cc(O)cc(O)c12 [QUERCETIN] | inactive | 10 h | > 100 µM | 17% | > 100 µM | Active | > 100 µM | 5% | 5% | – | 7 h | < 0.5 h | > 100 µM | 100 µM (≈ 30.2 µg/mL) | – | Not Active | 8% | 16% | 45% | 6% | Drug uptake [31]: Not Active; Drug uptake [32]: Active; Drug uptake [33]: < 5%; Drug uptake [34]: Active; Activity [35]: 21%; Drug uptake [36]: Active; Drug uptake [37]: < 5%; Drug uptake [38]: Active; Drug uptake [19]: 7%; Activity [39]: 78%
